Experimental data reported in PMC9050161 (RSC Advances, 2020).

How the values were obtained:
BCRP = BCRP (Homo sapiens, UniProt Q9UNQ0); experiment: M2 excretion in HeLa1A9 cells after shRNA knock-down of BCRP; format: cell-based
How it was run: (§1)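 shRNA plasmid against BCRP, MRP1, MRP3 or MRP4 transfected into UGT1A9-expressing HeLa cells, then exposed to 5 μM test compound in HBSS. Medium sampled at 30–120 min with replacement; cells collected at 120 min. UHPLC gave extracellular and intracellular glucuronide, excretion rate, efflux clearance (excretion rate/intracellular concentration) and fraction metabolized (fmet), each compared with control. Triplicate.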

MRP4 = MRP4 (Homo sapiens, UniProt O15439); experiment: M2 excretion in HeLa1A9 cells after shRNA knock-down of MRP4; format: cell-based; conditions: MRP4 silencing
How it was run: as §1

HeLa cells = experiment: Toxicity of PI-103 in HeLa cells; format: cell-based, human; conditions: within the experimental concentrations (maximal 5 μM)
CYP2A6 = CYP2A6 (Homo sapiens, UniProt P11509); experiment: Inhibition of CYP2A6; format: biochemical; conditions: PI-103 1, 10 and 100 μM
How it was run: (§2)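 Recombinant human CYPs at 0.1 mg mL−1 protein, each with its probe substrate near Km: coumarin 100 μM (2A6), bupropion 100 μM (2B6), paclitaxel 60 μM (2C8), tolbutamide 200 μM (2C9), mephenytoin 100 μM (2C19), chlorzoxazone 200 μM (2E1). Incubated at 37 °C with or without test compound at 1, 10 or 100 μM. UHPLC-TQD-MS read-out; triplicate.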

CYP2C8 = CYP2C8 (Homo sapiens, UniProt P10632); experiment: Inhibition of CYP2C8; format: biochemical; conditions: PI-103 1, 10 and 100 μM
How it was run: as §2

CYP2C19 = CYP2C19 (Homo sapiens, UniProt P33261); experiment: Inhibition of CYP2C19; format: biochemical
How it was run: as §2

UGT1A3 = biological target: T1, UGT1A3 (Homo sapiens, UniProt P35503); experiment: Inhibition of UGT1A3; format: biochemical
T1 sequence (P35503 29-534): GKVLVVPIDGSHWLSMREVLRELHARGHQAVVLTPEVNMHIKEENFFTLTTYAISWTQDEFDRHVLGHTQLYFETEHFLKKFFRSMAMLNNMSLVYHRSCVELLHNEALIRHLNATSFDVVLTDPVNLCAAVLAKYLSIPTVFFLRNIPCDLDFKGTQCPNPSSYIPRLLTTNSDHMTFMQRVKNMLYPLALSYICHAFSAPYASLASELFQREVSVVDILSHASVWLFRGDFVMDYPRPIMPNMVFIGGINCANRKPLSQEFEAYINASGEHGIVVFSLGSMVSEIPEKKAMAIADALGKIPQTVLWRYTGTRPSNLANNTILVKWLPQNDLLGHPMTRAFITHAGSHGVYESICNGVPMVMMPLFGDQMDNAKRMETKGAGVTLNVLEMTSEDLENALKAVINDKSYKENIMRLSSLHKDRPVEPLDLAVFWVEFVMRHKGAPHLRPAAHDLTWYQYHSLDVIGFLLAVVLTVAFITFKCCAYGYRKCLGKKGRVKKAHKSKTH
How it was run: (§3)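 Recombinant human UGTs screened with probe substrates: β-estradiol for UGT1A1, propofol for 1A9, and 4-methylumbelliferone for 1A3, 1A6, 1A7, 1A8, 1A10, 2B4, 2B7, 2B10, 2B15 and 2B17. Incubated at 37 °C without (control) or with test compound at 1, 10 or 100 μM. Glucuronide formation measured relative to control; triplicate.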

UGT1A8 = UGT1A8 (Homo sapiens, UniProt Q9HAW9); experiment: Inhibition of UGT1A8; format: biochemical; conditions: PI-103 1, 10 and 100 μM
How it was run: as §3

UGT1A10 = UGT1A10 (Homo sapiens, UniProt Q9HAW8); experiment: Inhibition of UGT1A10; format: biochemical; conditions: PI-103 1, 10 and 100 μM
How it was run: as §3

UGT2B4 = UGT2B4 (Homo sapiens, UniProt P06133); experiment: Inhibition of UGT2B4; format: biochemical; conditions: PI-103 1, 10 and 100 μM
How it was run: as §3

UGT2B7 = biological target: T2, UGT2B7 (Homo sapiens, UniProt P16662); experiment: Inhibition of UGT2B7; format: biochemical
T2 sequence (P16662 24-529): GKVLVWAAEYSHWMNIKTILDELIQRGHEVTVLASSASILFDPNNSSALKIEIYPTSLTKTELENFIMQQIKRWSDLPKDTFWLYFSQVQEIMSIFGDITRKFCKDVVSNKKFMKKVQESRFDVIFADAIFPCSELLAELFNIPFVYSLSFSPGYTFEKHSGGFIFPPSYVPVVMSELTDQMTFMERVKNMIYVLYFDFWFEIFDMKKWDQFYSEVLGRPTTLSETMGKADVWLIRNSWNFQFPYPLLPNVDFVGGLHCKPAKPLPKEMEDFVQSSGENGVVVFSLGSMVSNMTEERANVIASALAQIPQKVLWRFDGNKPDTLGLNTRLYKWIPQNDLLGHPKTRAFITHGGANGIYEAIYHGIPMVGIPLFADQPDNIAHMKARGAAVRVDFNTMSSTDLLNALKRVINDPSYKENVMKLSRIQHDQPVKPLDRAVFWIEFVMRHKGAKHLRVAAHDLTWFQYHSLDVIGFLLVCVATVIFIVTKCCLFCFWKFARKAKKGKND
How it was run: as §3

UGT2B17 = UGT2B17 (Homo sapiens, UniProt O75795); experiment: Inhibition of UGT2B17; format: biochemical; conditions: PI-103 1, 10 and 100 μM
How it was run: as §3

p110β = conditions: cited from earlier work
p110δ = conditions: cited from earlier work
p110γ = conditions: cited from earlier work

Chain of CYP2C19 (P33261 whole entry): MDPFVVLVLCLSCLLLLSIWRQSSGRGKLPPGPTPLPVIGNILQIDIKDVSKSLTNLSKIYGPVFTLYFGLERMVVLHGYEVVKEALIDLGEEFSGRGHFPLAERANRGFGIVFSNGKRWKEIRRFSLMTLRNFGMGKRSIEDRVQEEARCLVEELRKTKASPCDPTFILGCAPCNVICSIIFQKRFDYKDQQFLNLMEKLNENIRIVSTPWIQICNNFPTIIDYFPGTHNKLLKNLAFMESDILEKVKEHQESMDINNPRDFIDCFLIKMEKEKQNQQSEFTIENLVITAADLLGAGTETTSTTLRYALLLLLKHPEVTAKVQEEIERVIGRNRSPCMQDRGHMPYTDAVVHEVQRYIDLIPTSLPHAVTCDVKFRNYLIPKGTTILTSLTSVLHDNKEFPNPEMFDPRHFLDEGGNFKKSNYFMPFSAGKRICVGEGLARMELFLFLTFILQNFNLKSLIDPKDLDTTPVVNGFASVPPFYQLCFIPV
Chain of CYP2C8 (P10632 whole entry): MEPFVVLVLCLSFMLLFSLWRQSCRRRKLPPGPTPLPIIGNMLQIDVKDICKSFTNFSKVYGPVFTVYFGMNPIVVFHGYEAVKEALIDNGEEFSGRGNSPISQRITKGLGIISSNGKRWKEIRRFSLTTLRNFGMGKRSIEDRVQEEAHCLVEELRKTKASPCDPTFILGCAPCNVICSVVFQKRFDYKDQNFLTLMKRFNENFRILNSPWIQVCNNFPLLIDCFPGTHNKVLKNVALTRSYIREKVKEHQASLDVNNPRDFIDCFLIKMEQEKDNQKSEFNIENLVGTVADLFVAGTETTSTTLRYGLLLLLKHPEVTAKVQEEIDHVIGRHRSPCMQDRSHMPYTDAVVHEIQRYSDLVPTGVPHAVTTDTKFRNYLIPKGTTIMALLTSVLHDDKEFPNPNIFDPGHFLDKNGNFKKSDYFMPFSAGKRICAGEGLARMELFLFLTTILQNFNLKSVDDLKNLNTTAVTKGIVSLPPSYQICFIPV
Chain of UGT2B17 (O75795 24-530): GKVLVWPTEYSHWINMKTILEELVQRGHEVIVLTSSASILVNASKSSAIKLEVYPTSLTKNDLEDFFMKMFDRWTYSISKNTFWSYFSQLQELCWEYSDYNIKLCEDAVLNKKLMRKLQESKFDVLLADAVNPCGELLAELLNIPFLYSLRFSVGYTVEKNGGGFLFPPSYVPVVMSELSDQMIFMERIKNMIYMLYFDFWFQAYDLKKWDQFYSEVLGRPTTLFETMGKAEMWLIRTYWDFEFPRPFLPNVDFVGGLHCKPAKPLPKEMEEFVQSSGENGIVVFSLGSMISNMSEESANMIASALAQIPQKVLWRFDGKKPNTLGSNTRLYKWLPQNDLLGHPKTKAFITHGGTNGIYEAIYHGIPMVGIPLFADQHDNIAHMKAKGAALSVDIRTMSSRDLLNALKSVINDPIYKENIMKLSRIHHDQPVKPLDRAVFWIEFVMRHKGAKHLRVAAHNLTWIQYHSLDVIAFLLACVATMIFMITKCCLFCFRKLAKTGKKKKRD
Chain of CYP2A6 (P11509 whole entry): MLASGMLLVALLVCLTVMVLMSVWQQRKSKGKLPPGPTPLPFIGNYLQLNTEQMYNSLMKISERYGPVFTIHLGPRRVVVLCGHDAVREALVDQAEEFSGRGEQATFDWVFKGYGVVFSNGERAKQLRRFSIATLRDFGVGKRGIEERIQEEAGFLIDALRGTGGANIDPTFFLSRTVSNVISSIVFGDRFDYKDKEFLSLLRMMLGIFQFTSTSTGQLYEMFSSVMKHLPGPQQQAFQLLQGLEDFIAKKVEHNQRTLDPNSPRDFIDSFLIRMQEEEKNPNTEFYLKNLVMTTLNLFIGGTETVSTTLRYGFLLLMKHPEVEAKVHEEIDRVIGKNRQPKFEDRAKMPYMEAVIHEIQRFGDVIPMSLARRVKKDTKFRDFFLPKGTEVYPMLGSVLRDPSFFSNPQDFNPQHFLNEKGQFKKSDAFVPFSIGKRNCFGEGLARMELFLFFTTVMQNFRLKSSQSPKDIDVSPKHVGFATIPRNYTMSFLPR
Chain of UGT1A8 (Q9HAW9 26-530): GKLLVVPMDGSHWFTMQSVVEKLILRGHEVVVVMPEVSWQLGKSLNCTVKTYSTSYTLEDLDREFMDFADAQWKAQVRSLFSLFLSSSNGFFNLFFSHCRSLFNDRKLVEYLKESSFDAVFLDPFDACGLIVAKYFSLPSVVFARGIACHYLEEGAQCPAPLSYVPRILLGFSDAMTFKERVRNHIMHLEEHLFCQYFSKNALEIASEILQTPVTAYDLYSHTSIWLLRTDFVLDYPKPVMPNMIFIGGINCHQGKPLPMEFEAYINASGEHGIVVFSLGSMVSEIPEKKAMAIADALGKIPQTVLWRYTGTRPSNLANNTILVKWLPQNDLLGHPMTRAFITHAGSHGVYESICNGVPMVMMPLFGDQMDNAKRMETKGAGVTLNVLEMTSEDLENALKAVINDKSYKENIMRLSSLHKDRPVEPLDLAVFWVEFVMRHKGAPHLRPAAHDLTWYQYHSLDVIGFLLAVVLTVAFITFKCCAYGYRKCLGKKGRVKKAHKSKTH
Chain of UGT2B4 (P06133 24-528): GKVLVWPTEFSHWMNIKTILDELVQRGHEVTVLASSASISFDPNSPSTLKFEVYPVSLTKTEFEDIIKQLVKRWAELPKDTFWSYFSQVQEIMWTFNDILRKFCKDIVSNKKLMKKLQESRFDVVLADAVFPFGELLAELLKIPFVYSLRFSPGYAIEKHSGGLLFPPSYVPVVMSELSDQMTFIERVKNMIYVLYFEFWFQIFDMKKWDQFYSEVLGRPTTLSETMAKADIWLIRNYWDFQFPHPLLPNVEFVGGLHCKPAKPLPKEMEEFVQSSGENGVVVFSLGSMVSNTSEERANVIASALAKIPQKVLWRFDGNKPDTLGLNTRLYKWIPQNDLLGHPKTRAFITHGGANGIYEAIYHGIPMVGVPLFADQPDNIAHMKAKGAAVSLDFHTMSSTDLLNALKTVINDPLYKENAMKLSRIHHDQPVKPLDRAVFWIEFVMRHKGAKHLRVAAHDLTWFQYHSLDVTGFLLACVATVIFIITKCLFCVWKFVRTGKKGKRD
Chain of UGT1A10 (Q9HAW8 26-530): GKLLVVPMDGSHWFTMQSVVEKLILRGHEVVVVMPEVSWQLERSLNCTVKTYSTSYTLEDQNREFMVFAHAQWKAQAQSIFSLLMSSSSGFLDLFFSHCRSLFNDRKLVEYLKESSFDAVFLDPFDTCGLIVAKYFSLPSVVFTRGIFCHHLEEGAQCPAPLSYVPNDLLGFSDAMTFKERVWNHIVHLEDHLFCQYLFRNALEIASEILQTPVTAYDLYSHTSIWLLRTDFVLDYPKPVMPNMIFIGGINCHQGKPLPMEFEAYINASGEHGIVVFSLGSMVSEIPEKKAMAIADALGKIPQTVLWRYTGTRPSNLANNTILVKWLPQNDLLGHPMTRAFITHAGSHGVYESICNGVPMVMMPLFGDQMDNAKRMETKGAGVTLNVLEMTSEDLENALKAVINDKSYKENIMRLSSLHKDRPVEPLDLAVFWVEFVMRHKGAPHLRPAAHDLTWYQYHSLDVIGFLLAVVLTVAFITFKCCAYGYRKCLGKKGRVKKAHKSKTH
Chain of MRP4 (O15439 whole entry): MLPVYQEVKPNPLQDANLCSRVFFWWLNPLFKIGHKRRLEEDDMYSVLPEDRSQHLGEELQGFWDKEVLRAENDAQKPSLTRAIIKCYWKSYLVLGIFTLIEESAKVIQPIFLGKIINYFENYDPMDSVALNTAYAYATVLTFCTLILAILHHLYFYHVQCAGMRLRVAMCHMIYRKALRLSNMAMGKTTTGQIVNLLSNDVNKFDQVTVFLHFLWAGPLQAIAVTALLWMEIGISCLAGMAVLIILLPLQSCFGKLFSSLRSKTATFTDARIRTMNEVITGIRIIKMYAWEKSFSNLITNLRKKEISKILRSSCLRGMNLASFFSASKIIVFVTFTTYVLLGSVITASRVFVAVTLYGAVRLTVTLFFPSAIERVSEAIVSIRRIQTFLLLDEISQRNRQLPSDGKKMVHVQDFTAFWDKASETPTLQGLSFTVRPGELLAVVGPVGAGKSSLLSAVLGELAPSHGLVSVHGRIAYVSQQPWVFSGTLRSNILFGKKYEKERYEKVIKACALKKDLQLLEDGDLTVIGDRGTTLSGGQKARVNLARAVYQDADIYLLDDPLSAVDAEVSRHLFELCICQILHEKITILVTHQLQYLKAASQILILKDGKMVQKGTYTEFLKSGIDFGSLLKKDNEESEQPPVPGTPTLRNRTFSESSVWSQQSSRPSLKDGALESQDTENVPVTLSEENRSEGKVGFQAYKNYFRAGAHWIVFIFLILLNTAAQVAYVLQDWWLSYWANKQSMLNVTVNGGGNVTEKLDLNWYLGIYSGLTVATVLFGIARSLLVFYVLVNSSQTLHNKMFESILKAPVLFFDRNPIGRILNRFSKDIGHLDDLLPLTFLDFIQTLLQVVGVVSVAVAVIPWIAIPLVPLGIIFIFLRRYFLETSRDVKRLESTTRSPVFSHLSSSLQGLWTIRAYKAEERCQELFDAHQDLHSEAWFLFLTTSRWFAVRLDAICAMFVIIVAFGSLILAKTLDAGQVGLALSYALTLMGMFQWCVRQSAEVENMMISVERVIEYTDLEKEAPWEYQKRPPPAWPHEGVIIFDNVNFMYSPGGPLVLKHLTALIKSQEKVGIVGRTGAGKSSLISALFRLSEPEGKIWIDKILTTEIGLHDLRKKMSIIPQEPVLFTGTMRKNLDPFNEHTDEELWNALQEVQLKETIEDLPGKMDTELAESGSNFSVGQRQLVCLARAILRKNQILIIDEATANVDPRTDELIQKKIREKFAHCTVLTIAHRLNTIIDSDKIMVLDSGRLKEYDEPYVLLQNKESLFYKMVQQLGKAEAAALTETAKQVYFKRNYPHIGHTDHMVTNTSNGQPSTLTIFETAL

Which “reduction in fraction of metabolized (fmet) PI-103” value (BCRP) does the source give for `Oc1cccc(-c2nc(N3CCOCC3)c3oc4ncccc4c3n2)c1` [PI-103] here?
The value was 27.6%.

And the “decrease in fmet value of PI-103” value (MRP4)?
Its value is 33.8%.

What about the “toxicity in HeLa cells” value (HeLa cells) of the same compound?
The value was “no significant toxicities”.

What about the inhibitory effect (CYP2A6) of the same compound?
The inhibitory effect was “negligible or weak”.

What about the inhibitory effect (CYP2C8) of the same compound?
Its inhibitory effect is “negligible or weak”.

And the IC50 (CYP2C19)?
Its IC50 is 590 ± 60 nM.

What about the Ki (CYP2C19) of the same compound?
Its Ki is 530 ± 30 nM.

What about the residual activity (CYP2C19; CYP2C19, 100 μM PI-103) of the same compound?
The residual activity was 14.67 % of the negative control.

What about the Type of inhibition (CYP2C19; CYP2C19, mephenytoin) of the same compound?
Its Type of inhibition is “Noncompetitive”.

And the IC50 (UGT1A3)?
The IC50 was 6890 ± 730 nM.

And the Ki (UGT1A3)?
The Ki was 2580 ± 840 nM.

What about the Type of inhibition (UGT1A3; UGT1A3, 4-MU) of the same compound?
The Type of inhibition was “Mixed-type”.

What about the α (UGT1A3; UGT1A3, 4-MU, mixed-type model (selected)) of the same compound?
The α was 2.97 ± 1.61.

What about the inhibitory effect (UGT1A8) of the same compound?
The inhibitory effect was “negligible”.

And the inhibitory effect (UGT1A10)?
Its inhibitory effect is “negligible”.

And the inhibitory effect (UGT2B4)?
Its inhibitory effect is “negligible”.

And the IC50 (UGT2B7)?
The IC50 was 1590 ± 210 nM.

What about the Ki (UGT2B7) of the same compound?
The Ki was 1350 ± 150 nM.

What about the Type of inhibition (UGT2B7; UGT2B7, 4-MU) of the same compound?
The Type of inhibition was “Noncompetitive”.

What about the inhibitory effect (UGT2B17) of the same compound?
Its inhibitory effect is “negligible”.

What about the IC50 (p110β) of the same compound?
The IC50 was 88 nM.

And the IC50 (p110γ)?
The IC50 was 150 nM.
